Shown are actives, neighbours in structure and some others; about 3.7% of the full set was active somewhere.
KCNK3 inh = human KCNK3 channel inhibition, primary screen | O14649 | CHO-KCNK3 thallium flux, FluxOR fluorescence; active compounds read low | B-score at 10 µM | 340,000 tested, 0.84% active | AID 602410;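 active means B-score under library mean minus 4 SD, starting fluorescence ratio at most library mean plus 5 SD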;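 further: more negative B-score means stronger inhibition of thallium flux through KCNK3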
KCNK9 inh = human KCNK9 channel inhibition | Q9NPC2 | HEK293 KCNK9, FluxOR thallium flux fluorescence; active compounds read low | B-score at 10 µM | 310,000 tested, 1.2% active;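 active means ratio B-score over 3 SD below the library mean, with starting fluorescence within 5 SD of its mean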;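 further: negative B-score means less thallium flux so channel inhibition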
KCNQ1 pot = potentiates or activates the human KCNQ1 potassium channel | 310,000 tested, 0.35% active | P51787 | B-score at 10 µM | CHO-K1 KCNQ1, thallium flux FluxOR fluorescence; active compounds read high;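 active means fluorescence ratio B-score, a plate-corrected score, at least three library SD, with initial intensity B-score within 5 SD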
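assay system = CHO-K1 cells stably expressing KCNQ1 | medium = assay buffer, equal DMSO in all wells | timing = 37 °C overnight plating, 90-min dark dye load, 20-min compound pretreatment | measured by = kinetic FluxOR thallium fluorescence, 10-s 1-Hz baseline, 110-s post-stimulus read | measure = fluorescence change relative to baseline, converted to B score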
Kir21 inh = blocks the mouse Kir2.1 inward-rectifier potassium channel | P35561 | HEK293-Kir2.1, FluxOR thallium flux fluorescence; active compounds read low | B-score at 10 µM | 310,000 tested, 0.85% active;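 active means fluorescence ratio B-score at or below minus 3 SD of library scores, with starting-brightness B-score within 2 SD, cut at about -4.2 in these data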;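 further: channel flux triggered by added potassium and thallium sulfate stimulus; B-score of peak minus minimum fluorescence over baseline after thallium stimulus; more negative B-score means stronger Kir2.1 block with less thallium influx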
KCNQ1 block = blocks the human KCNQ1 potassium channel; P51787; CHO-K1 KCNQ1, FluxOR thallium flux fluorescence; active compounds read high; AID 2642; B-score at 10 µM; 310,000 tested, 1.3% active;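 active means compounds whose thallium flux B-score, printed positive for inhibition, exceeds three library SD while starting fluorescence stays within three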;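 further: channel opened by potassium depolarization with thallium stimulus after 20 min compound exposure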
hERG rescue = compounds protecting human hERG from proarrhythmic drug block; Q12809; CHO-hERG, FluxOR thallium flux, dofetilide IC70 present; activation (rescue from dofetilide block), less the hit threshold, % at 10 µM; 310,000 tested, 0.51% active; AID 1511;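 active means activation above the mean of controls blocked by dofetilide plus 5 SD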;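 further: thallium influx through hERG after potassium depolarization seen as dye fluorescence rise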
Target sequence (Q12809 whole entry, looked up): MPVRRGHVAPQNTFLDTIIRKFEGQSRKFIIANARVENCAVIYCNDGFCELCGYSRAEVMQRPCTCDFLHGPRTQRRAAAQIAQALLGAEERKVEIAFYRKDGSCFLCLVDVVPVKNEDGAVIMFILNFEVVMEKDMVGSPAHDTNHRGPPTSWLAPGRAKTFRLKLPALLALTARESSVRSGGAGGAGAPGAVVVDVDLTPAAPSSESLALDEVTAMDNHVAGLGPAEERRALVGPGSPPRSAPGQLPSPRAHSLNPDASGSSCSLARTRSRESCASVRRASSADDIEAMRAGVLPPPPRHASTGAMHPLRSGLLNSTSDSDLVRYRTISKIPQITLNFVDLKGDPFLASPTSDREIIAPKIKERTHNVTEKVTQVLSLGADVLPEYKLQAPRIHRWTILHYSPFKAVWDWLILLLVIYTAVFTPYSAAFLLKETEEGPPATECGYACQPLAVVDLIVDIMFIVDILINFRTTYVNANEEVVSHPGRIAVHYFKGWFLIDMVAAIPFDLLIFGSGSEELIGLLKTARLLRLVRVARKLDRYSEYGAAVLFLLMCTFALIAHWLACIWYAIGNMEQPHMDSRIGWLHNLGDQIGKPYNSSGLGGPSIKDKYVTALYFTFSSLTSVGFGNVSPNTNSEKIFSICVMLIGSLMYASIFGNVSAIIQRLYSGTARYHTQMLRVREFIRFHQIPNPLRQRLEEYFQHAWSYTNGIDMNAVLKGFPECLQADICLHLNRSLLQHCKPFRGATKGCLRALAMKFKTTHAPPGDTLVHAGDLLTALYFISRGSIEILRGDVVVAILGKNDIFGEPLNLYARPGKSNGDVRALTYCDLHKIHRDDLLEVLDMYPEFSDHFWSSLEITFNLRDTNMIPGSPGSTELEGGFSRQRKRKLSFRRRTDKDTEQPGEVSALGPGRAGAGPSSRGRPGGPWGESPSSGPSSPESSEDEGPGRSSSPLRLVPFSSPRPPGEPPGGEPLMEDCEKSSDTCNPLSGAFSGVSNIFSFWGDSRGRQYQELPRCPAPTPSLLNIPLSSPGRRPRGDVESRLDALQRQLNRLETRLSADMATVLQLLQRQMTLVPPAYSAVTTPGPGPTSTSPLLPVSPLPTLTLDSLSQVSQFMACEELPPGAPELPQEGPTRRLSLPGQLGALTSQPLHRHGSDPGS
Active calls of the source: *; i = inactive; . = not tested or not shown.

SMILES	KCNK3 inh	KCNK9 inh	KCNQ1 pot	Kir21 inh	KCNQ1 block	hERG rescue
O=C(c1ccc(-c2ccc(Cl)cc2)o1)N1CCN(c2ccc([N+](=O)[O-])cc2Cl)CC1	i	i	i	0.23	7*	-14
COc1ccc(C(=O)CCC(=O)NC2=NCCS2)cc1	i	i	i	1.2	i	-10
C=CCN1C(=O)c2ccc(C(=O)N(C)CC(=O)Nc3ccc(Br)cc3C)cc2C1=O	i	i	i	-0.01	i	-5
O=C(CCc1cccc(Cl)c1)NC1CCCN(Cc2ccccc2F)C1 (centres undefined)	i	i	i	-0.02	i	0
Cc1ccccc1NC(=O)COC(=O)c1c(-c2ccccc2)noc1C	i	.	.	.	.	.
CCOC(=O)CN1C(c2ccc(O)cc2)Nc2ccc(Br)cc2C1c1ccccc1 (centres undefined)	i	-7.5*	i	0.02	i	-7
CC1=NNC(=O)C1CCC(=O)N/N=C/c1ccccc1 (centres undefined)	i	i	i	-0.09	i	-8
CCN(CC)C(=O)CSc1nc2cc(S(=O)(=O)N3CCOCC3)ccc2n1CC	i	i	i	0.9	i	-8
O=C(Cc1ccccc1)Nc1ccccc1Sc1ccccc1	i	i	i	-9.2*	i	-5
O=C(COC(=O)CC1SC(N2CCCC2)=NC1=O)Nc1c(F)c(F)c(F)c(F)c1F (centres undefined)	i	.	.	.	.	.
Cc1ccc(C)c(C(=O)COC(=O)CNS(=O)(=O)c2ccccc2)c1	i	i	i	-1.9	i	-16
Cc1ccc(C(=O)N(C)CC(=O)Nc2ccc(Cl)c(C(F)(F)F)c2)cc1S(=O)(=O)N1CCCCC1	-11*	.	.	.	.	.
CCOC(=O)Nc1c(O)ccc2oc(C)c(-c3ccccc3)c12	i	i	i	-15*	i	-7
CCOC(=O)C1=C(CC)Nc2ccccc2N=C1NC(=O)c1cc(C)on1	i	.	.	.	.	.
CCCN(CCC)C(=O)C[n+]1cccc(/C=N/O)c1	i	i	i	-0.5	i	-8
O=C(c1cc(-c2ccccc2Cl)nc2ccccc12)N1CCN(c2ccccn2)CC1	i	.	.	.	.	.
C=C1C(=O)C=C2CN(C(=O)c3ccccc3)[C@@](Cc3ccc(F)cc3)(C(=O)OC)[C@@H]12	i	i	17*	-4.5*	i	-26
COc1ccccc1C1c2ccc3ccccc3c2Oc2ncn(CCN(C)C)c(=N)c21 (centres undefined)	i	i	i	-5.2*	i	-13
Cc1ccc(C)c(S(=O)(=O)NCc2ccc(C(=O)N3CCCCC3C)cc2)c1 (centres undefined)	i	-6.8*	i	-1.6	i	-14
CC(=O)c1ccc(NC(=S)Nc2cccc3ccccc23)cc1	i	i	i	0.4	i	-5
N#C/C(=C(/O)COC(=O)c1ccc(C#N)cc1)c1nc2ccccc2s1	i	i	i	0	6*	-1
CC(C)(C)C(=O)N1CCCC1C(=O)O (centres undefined)	i	i	i	1.1	i	4.9*
O=C(NC1CCCC1)c1sc(=S)n2c1[nH]c(=O)c1ccccc12	i	i	i	-2.6	i	-10
O=C(c1cccc(S(=O)(=O)Nc2ccc(F)cc2)c1)N1CCC1	i	.	.	.	.	.
CC(C)(C)OC(=O)N1CCC[C@H]1c1nnc(SCc2ccccc2Cl)o1	i	i	i	-8*	i	-10
SMILES	KCNK3 inh	KCNK9 inh	KCNQ1 pot	Kir21 inh	KCNQ1 block	hERG rescue
CCCCn1nc(C(=O)Nc2ccccc2N2CCCC2)c2ccccc2c1=O	-8.7*	.	.	.	.	.
CCOc1cc(C)c(Cl)cc1S(=O)(=O)NC1CC(C)(C)NC(C)(C)C1	i	i	i	0.06	i	1
Nc1nonc1-n1nnc(C(=O)N/N=C/c2cccc(Cl)c2Cl)c1CN1CCCC1	i	i	i	-1.1	i	40*
CC(CCc1ccco1)N(C)S(=O)(=O)c1csc(C(N)=O)c1 (centres undefined)	i	i	i	-1	i	-3
CS(=O)(=O)Nc1ccc(C2=NN(S(=O)(=O)c3ccccc3)C(c3cccs3)C2)cc1 (centres undefined)	i	-8.1*	i	-1.5	i	-7
COc1ccc(N2CCN(C(=S)NC(=O)c3cccs3)CC2)c([N+](=O)[O-])c1	i	i	13*	0.05	i	-7
CCOC(=O)C(C(=O)OCC)C(C(=O)OCC)N1CCOCC1 (centres undefined)	i	i	10*	0.57	i	-5
Cc1cc(C)c(S(=O)(=O)NCC(c2ccco2)N2CCc3ccccc3C2)c(C)c1 (centres undefined)	i	-6.8*	i	0.04	i	-3
O=C(N/N=C/c1ccc2ncccc2c1)c1ccco1	i	i	i	-0.11	6*	-9
O=C(NC(=S)Nc1ccccc1N1CCCC1)c1ccc(-c2cccc([N+](=O)[O-])c2)o1	i	i	8*	0.47	i	-1
CCc1nc2ccccc2c(=O)n1NC(=O)c1c(O)c2ccccc2n(CC)c1=O	i	i	i	-1.5	i	37*
Cc1ccc(-c2c(C(=O)N/N=C/c3ccsc3)nnn2-c2nonc2N)cc1	i	i	i	0.07	i	-5
O=C(O)C(c1ccccc1)N1C(=O)c2cccc3cccc(c23)C1=O (centres undefined)	i	i	i	0.02	i	-2
Cc1ccc(/C=C2\SC(=S)N(NS(=O)(=O)c3ccc(C)cc3)C2=O)cc1	i	i	27*	0.68	i	-5
CC(NC(=O)COC(=O)c1cc(NS(=O)(=O)c2ccc(Cl)c([N+](=O)[O-])c2)ccc1O)C1CC2CCC1C2 (centres undefined)	i	i	i	-1.4	11*	-13
Cc1onc(-c2ccccc2Cl)c1C(=O)NC(=S)Nc1ccccc1F	i	i	i	-0.91	i	1
Cc1ccccc1OCCn1cc(C=O)c2ccccc21	i	i	i	0.78	i	-6
CCOc1ccc(C(=O)Nc2nnn(CC)n2)cc1	i	i	i	-1.8	i	-14
Cc1ccc(-n2[nH]c(C)c(/C=N/Nc3ccc([N+](=O)[O-])cc3[N+](=O)[O-])c2=O)cc1	i	i	i	0.1	7*	-9
CCCCCC(O)(c1ccc(OCC)cc1)C(CN1CCOCC1)c1ccccc1 (centres undefined)	i	i	i	0.48	i	-4
C/C(=N\NC(=O)c1ccccc1O)c1ccc(Br)s1	i	i	i	2.7	i	5.4*

Screens (PubChem BioAssay)
